Data set [1] deals with Mitogen-activated protein kinase 7 (Homo sapiens) (UniProt Q13164). The data set can be described thus: Binding affinity to wild-type human partial length ERK5 (M1 to A409 residues) expressed in bacterial expression system assessed as residual binding level at 1 uM by Kinomescan method relative to control. A digest of the protocol: (§1)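 Kinome-wide competition binding screen against a panel of 468 purified kinases/mutants, with the test compound at a single concentration of 1 μM. Read-out is the relative binding activity of each kinase in the presence of compound.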

The target in data set [2] is Serine/threonine-protein kinase RIO3 (Homo sapiens) (UniProt O14730). The data set can be described thus: Binding affinity to wild-type human full length RIOK3 (M1 to E519 residues) expressed in bacterial expression system assessed as residual binding level at 1 uM by Kinomescan method relative to control. An outline of the steps:
(§2)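 KINOMEscan competition binding against 468 purified kinases/mutants, test compound at 1 µM; residual binding relative to control.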

Another data set concerns EOL1. Put plainly: Induction of apoptosis in human EOL-1 cells assessed as cleaved PARP expression level at 3 to 100 nM after 24 hrs by Western blot analysis. In kind it is functional, cell-based. An outline of the steps:
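Cells exposed to compound or DMSO for the stated periods, then lysed and immunoblotted for PARP and caspase-3 cleavage, with β-actin as loading control. NCI-H1703 stimulation used PDGF AA at 100 ng/mL.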
For orientation: In western blotting, separated proteins are transferred to a membrane and probed.

Data set [3] deals with Activin receptor type-2B (Homo sapiens) (UniProt Q13705). The data set can be described thus: Binding affinity to wild-type human ACVR2B (H169 to D504 residues) expressed in bacterial expression system assessed as residual binding level at 1 uM by Kinomescan method relative to control. An outline of the steps:
as §2

Data set [4] concerns the target Citron Rho-interacting kinase (Homo sapiens) (UniProt O14578). The data set can be described thus: Binding affinity to wild-type human partial length CIT (M68 to E432 residues) expressed in bacterial expression system assessed as residual binding level at 1 uM by Kinomescan method relative to control. An outline of the steps: as §1
A further data set relates to Mus musculus. The data set can be described thus: Toxicity in NOD-SCID mouse engrafted with human EOL-1 cells assessed as change in body weight at 30 mg/kg/day, ip administered 3 weeks post cell inoculation. It counts as organism-based. The following applies: in vivo, 504 h.
The nature of data set [5]: AUC (0 to t) in Sprague-Dawley rat at 1 mg/kg, iv. In kind it is ADME, organism-based. As to conditions: in vivo. A digest of the protocol:
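Male Sprague-Dawley rats (6–8 weeks) fasted overnight, dosed IV or orally; compound dissolved in 5% DMSO/40% PEG400/55% saline (dosing solution 1 mg/mL). Blood (~0.2 mL) from jugular vein into heparin; IV sampling 1 min–8 h, oral 5 min–24 h. Plasma separated by centrifugation at 2–8 °C, stored at −80 °C until analysis.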

Data set [6] has as its target Ephrin type-A receptor 5 (Homo sapiens) (UniProt P54756). Put plainly: Binding affinity to wild-type human partial length EPHA5 (T627 to V930 residues) expressed in bacterial expression system assessed as residual binding level at 1 uM by Kinomescan method relative to control.
The target of data set [7] is Calcium/calmodulin-dependent protein kinase type 1B (Homo sapiens) (UniProt Q6P2M8). Put plainly: Binding affinity to wild-type human partial length CAMK1B (W9 to A311 residues) expressed in mammalian expression system assessed as residual binding level at 1 uM by Kinomescan method relative to control.
Data set [8] concerns the target Serine/threonine-protein kinase Chk1 (Homo sapiens) (UniProt O14757). Put plainly: Binding affinity to wild-type human partial length CHEK1 (M1 to G289 residues) expressed in bacterial expression system assessed as residual binding level at 1 uM by Kinomescan method relative to control.
The target in data set [9] is Tyrosine-protein kinase HCK (Homo sapiens) (UniProt P08631). The data set can be described thus: Binding affinity to wild-type human full length HCK (M22 to P526 residues) expressed in bacterial expression system assessed as residual binding level at 1 uM by Kinomescan method relative to control. An outline of the steps: as §2
Data set [10] addresses Mitogen-activated protein kinase kinase kinase 10 (Homo sapiens) (UniProt Q02779). Put plainly: Binding affinity to wild-type human partial length MLK2 (V52 to W380 residues) expressed in bacterial expression system assessed as residual binding level at 1 uM by Kinomescan method relative to control.
For data set [11], the target named is Tyrosine-protein kinase ABL1 (Homo sapiens, UniProt P00519). The data set can be described thus: Inhibition of ABL1 (unknown origin) using poly(4:1 Glu,Tyr) peptide as substrate preincubated for 1 hr followed by addition of ATP and measured after 30 mins by ADP-Glo bioluminescence assay. A general note: ADP-Glo first removes unused ATP, then detects ADP through luciferase.

The target in data set [12] is Macrophage-stimulating protein receptor (Homo sapiens) (UniProt Q04912). Put plainly: Binding affinity to wild-type human partial length MST1R (I1057 to L1363 residues) expressed in bacterial expression system assessed as residual binding level at 1 uM by Kinomescan method relative to control.
Data set [13] deals with Dual specificity mitogen-activated protein kinase kinase 7 (Homo sapiens) (UniProt O14733). The data set can be described thus: Binding affinity to wild-type human full length MKK7 (M1 to R419 residues) expressed in mammalian expression system assessed as residual binding level at 1 uM by Kinomescan method relative to control. An outline of the steps: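 Single-concentration KINOMEscan (DiscoverX) binding screen at 1 μM against a panel of 468 purified kinases and mutants. The read-out is binding relative to control.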

Data set [14] has as its target Serine/threonine-protein kinase 38-like (Homo sapiens) (UniProt Q9Y2H1). The data set can be described thus: Binding affinity to wild-type human partial length NDR2 (N34 to E447 residues) expressed in bacterial expression system assessed as residual binding level at 1 uM by Kinomescan method relative to control. A digest of the protocol: as §1
Data set [15] concerns the target Wee1-like protein kinase (Homo sapiens) (UniProt P30291). Put plainly: Binding affinity to wild-type human partial length WEE1 (M291 to K575 residues) expressed in bacterial expression system assessed as residual binding level at 1 uM by Kinomescan method relative to control. A digest of the protocol:
(§3)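 KINOMEscan competition binding against a panel of 468 purified kinases/mutants, compound tested at 1 μM; readout is relative binding activity versus control.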

For data set [16], the target named is Cyclin-dependent kinase 15 (Homo sapiens) (UniProt Q96Q40). Put plainly: Binding affinity to wild-type human full length PFTAIRE2 (M1 to W384 residues) expressed in bacterial expression system assessed as residual binding level at 1 uM by Kinomescan method relative to control. An outline of the steps:
as §2

Data set [17] has as its target Serine/threonine-protein kinase PLK3 (Homo sapiens) (UniProt Q9H4B4). The data set can be described thus: Binding affinity to wild-type human partial length PLK3 (A42 to L334 residues) expressed in mammalian expression system assessed as residual binding level at 1 uM by Kinomescan method relative to control. An outline of the steps:
as §3

The target of data set [18] is Non-receptor tyrosine-protein kinase TYK2 (Homo sapiens) (UniProt P29597). The data set can be described thus: Binding affinity to wild-type human partial length TYK2 JH1 catalytic domain (V877 to C1187 residues) expressed in mammalian expression system assessed as residual binding level at 1 uM by Kinomescan method relative to control.
For data set [19], the target named is Serine/threonine-protein kinase 38 (Homo sapiens) (UniProt Q15208). The data set can be described thus: Binding affinity to wild-type human partial length NDR1 (N33 to E449 residues) expressed in mammalian expression system assessed as residual binding level at 1 uM by Kinomescan method relative to control.
The target in data set [20] is Tyrosine-protein kinase receptor TYRO3 (Homo sapiens) (UniProt Q06418). The data set can be described thus: Binding affinity to wild-type human partial length TYRO3 (S497 to T814 residues) expressed in bacterial expression system assessed as residual binding level at 1 uM by Kinomescan method relative to control.

Active and inactive are the calls of the source. No cut-off for these calls is given here.

Chain of Ephrin type-A receptor 5 (Homo sapiens) (P54756 whole entry, the tested form may be a part): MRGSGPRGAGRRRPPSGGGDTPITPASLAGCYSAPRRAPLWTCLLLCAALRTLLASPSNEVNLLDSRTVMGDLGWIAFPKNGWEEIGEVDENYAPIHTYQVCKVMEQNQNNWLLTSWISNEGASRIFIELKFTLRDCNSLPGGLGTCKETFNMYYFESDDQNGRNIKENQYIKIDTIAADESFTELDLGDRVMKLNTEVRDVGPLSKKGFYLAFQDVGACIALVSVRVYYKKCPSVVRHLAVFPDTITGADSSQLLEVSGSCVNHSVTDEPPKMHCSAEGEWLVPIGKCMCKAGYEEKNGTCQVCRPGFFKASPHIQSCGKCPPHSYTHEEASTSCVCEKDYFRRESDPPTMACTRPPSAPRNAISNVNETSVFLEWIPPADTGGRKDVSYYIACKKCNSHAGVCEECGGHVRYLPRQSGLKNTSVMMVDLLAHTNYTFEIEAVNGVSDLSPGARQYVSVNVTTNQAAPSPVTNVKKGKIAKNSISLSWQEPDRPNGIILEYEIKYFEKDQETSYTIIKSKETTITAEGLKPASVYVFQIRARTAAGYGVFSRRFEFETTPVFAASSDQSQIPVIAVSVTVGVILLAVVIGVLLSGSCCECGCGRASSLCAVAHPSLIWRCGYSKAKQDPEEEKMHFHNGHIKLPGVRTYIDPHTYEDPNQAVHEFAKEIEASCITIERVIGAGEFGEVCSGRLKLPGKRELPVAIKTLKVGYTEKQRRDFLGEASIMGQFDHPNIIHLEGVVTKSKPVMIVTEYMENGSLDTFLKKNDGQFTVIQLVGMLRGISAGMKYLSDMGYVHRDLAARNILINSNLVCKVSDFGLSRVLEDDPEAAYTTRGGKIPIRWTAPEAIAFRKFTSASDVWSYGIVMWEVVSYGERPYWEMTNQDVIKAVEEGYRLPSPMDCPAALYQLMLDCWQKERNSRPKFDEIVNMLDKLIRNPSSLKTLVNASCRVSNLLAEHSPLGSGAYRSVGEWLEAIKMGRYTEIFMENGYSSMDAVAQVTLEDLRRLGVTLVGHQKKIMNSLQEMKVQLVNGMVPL
Chain of Serine/threonine-protein kinase PLK3 (Homo sapiens) (Q9H4B4 whole entry, looked up, the tested form may be a part): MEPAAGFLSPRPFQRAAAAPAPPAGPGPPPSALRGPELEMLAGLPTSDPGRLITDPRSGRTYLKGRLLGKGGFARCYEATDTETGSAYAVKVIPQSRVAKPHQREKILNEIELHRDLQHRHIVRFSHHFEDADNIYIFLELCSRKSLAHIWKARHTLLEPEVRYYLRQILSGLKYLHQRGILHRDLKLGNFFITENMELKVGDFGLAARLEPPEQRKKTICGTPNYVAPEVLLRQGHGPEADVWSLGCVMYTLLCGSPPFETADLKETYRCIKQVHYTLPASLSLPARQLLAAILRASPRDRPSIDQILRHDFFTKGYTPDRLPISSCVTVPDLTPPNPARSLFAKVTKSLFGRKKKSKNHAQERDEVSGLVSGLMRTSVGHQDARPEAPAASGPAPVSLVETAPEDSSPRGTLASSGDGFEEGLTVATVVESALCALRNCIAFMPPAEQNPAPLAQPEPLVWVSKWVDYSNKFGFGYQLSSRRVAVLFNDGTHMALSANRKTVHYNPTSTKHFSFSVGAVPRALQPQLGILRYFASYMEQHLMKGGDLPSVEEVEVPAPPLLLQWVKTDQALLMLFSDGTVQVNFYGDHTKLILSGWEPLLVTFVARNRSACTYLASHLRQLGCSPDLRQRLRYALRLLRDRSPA
Chain of Activin receptor type-2B (Homo sapiens) (Q13705 whole entry, the tested form may be a part): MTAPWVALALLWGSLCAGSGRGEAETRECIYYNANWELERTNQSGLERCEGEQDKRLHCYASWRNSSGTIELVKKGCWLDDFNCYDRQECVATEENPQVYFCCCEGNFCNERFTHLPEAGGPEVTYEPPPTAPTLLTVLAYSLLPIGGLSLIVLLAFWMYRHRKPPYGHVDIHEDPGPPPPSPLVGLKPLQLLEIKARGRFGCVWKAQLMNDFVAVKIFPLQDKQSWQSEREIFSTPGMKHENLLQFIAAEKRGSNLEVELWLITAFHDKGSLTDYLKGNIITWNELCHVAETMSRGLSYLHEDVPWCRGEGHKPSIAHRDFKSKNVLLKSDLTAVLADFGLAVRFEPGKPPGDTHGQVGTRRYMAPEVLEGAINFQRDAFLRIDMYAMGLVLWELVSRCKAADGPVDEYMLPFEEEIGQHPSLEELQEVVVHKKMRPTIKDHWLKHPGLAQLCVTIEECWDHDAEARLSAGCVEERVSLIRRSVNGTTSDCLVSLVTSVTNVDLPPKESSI
Chain of Tyrosine-protein kinase receptor TYRO3 (Homo sapiens) (Q06418 whole entry, the tested form may be a part): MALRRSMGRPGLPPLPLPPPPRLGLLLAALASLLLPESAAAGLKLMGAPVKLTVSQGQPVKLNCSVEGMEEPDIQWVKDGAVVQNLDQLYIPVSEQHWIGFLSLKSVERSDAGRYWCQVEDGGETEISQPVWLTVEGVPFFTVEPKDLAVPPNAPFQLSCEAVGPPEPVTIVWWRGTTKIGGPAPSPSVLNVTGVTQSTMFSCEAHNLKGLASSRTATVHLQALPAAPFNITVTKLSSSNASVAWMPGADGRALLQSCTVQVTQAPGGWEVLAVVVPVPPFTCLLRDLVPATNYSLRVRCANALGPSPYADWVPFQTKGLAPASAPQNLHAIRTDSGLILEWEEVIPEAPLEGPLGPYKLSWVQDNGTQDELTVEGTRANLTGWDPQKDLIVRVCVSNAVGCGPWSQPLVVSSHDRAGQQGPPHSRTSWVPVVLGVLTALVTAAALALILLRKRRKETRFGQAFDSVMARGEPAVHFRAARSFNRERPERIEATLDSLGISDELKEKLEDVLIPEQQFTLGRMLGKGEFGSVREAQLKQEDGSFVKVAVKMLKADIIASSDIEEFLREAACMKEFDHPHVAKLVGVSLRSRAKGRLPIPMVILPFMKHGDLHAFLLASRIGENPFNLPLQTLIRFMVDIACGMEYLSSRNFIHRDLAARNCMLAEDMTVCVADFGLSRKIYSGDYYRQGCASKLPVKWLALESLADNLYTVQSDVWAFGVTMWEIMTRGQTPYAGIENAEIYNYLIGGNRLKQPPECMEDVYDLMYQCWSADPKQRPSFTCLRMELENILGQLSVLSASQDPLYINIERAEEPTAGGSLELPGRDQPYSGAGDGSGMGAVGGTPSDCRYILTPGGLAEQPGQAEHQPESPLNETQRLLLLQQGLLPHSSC
Chain of Mitogen-activated protein kinase kinase kinase 10 (Homo sapiens) (Q02779 whole entry, looked up, the tested form may be a part): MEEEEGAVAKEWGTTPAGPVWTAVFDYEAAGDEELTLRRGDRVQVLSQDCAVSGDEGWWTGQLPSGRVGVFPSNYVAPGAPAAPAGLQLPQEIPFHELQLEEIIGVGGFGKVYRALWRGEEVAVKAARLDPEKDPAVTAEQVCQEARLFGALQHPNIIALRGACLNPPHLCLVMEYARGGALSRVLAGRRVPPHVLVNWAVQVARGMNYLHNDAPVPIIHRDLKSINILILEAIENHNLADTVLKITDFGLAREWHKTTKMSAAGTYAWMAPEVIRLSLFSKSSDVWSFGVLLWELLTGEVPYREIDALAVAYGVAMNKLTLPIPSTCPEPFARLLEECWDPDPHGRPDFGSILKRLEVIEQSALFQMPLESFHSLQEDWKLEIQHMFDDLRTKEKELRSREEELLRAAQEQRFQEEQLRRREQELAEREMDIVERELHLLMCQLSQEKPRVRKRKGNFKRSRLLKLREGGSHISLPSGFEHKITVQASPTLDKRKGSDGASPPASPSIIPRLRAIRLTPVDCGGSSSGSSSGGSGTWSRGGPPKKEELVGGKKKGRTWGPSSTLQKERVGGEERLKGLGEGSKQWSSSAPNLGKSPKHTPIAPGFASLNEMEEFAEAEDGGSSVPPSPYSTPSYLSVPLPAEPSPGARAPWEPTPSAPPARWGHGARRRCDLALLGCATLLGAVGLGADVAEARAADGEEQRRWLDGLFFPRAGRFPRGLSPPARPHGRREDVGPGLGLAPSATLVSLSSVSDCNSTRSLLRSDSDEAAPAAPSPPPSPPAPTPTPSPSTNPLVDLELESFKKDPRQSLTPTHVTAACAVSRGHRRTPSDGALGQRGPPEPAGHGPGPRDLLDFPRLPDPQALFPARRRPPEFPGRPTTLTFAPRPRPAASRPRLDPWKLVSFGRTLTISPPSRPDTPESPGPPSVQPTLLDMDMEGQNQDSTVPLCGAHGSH
Chain of Serine/threonine-protein kinase 38-like (Homo sapiens) (Q9Y2H1 2-464 limits assumed): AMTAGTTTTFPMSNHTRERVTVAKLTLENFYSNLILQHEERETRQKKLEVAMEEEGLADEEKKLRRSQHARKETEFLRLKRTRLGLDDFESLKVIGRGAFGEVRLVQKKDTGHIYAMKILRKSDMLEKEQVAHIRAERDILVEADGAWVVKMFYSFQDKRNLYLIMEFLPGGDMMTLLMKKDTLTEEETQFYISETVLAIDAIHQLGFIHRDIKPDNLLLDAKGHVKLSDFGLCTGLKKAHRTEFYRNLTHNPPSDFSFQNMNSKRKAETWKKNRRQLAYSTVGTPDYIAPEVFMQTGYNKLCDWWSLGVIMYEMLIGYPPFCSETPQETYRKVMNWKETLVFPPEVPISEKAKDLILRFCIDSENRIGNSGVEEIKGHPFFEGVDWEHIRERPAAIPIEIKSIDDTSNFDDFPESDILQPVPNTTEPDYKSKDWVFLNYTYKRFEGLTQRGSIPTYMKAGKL
Chain of Serine/threonine-protein kinase RIO3 (Homo sapiens) (O14730 whole entry, the tested form may be a part): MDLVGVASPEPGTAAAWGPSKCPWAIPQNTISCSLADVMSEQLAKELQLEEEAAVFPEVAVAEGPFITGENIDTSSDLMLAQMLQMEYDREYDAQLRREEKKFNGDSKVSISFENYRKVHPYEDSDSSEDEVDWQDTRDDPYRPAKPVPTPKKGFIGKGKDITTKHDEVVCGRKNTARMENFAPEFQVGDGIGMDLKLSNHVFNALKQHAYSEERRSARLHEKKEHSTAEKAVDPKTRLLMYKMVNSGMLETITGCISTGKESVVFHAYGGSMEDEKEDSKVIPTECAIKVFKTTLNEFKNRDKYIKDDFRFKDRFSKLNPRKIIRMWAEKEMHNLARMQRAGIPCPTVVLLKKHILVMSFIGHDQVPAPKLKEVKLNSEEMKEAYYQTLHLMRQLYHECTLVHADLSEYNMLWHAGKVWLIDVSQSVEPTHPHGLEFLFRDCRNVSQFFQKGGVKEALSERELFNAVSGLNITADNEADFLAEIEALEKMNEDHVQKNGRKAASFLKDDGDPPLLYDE

As for `Cc1ccc(NC(=O)c2ccc(CN(CCN(C)C)C(=O)c3cccnc3)cc2)cc1Nc1nccc(-c2cccnc2)n1`, the Activity is 84% in data set [1]; 69% in data set [2]; 89% in data set [3]; 89% in data set [4]; “Non-Toxic” in the data set with Mus musculus; 86% in data set [6]. The Activity in data set [7] is 90%; in data set [8], 100%; in data set [9] it was 83%; in data set [10] it was 96%; in [12] it was 100%; in data set [13] it was 100%. The Activity came out at 82% in data set [14]; 87% in data set [15]; 87% in data set [16]; 79% in data set [17]; 100% in [18]; 71% in data set [19]. For the same molecule, the Activity in data set [20] worked out at 85%. In addition, in the data set on EOL1, the outcome was Active. Further, in [5], the area under the curve AUC(0-t) (usually the area under the concentration-time curve up to a stated or last time point) is 528 ng·h/mL. Also, the half-maximal inhibitory concentration (IC50) (in general, the point on the concentration scale where inhibition reaches its midpoint) in data set [11] was > 10 µM.

(Values after ChEMBL document CHEMBL4229344 (Eur J Med Chem, 2018).)
